For data set [1], the target named is T1, Gamma-aminobutyric acid receptor subunit alpha-1/beta-3 (Rattus norvegicus) (UniProt P62813+P63079). As to the kind of experiment: Positive allosteric modulator activity at rat alpha1beta3 GABA-A receptor expressed in Xenopus laevis oocytes assessed as increase in GABA-induced chloride current at 10 uM co-applied with GABA at concentration of EC3-5 at -60 mV holding potential by two-microelectrode voltage clamp method relative to control. Type of data set: cell-based. The procedure, abridged:
(§1)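 α1 and β3 RNA mixed 1:1 (final 56 ng/μl); collagenase-defolliculated stage 5–6 Xenopus oocytes injected with 2.8 ng mRNA, kept 2–3 days at 18 °C. Two-electrode clamp at −60 mV, room temperature, electrodes 1–3 MΩ with 2 M KCl, NDE perfusion 6 mL/min. GABA titrated to 3–5% of maximal current, co-applied with compound (0.1% DMSO final) until peak response.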

The nature of data set [2]: Solubility of the compound in DMSO. The class given is physicochemical.
A short description of data set [3]: Solubility of the compound at 30 uM in NDE medium containing 0.1% DMSO. Type of data set: physicochemical.
Data set [4] deals with T1, Gamma-aminobutyric acid receptor subunit alpha-1/beta-3 (Rattus norvegicus). As to the kind of experiment: Positive allosteric modulator activity at rat alpha1beta3 GABA-A receptor expressed in Xenopus laevis oocytes assessed as increase in GABA-induced chloride current at 1 to 30 uM co-applied with GABA at concentration of EC3-5 at -60 mV holding potential by two-microelectrode voltage clamp method relative to control. The class given is cell-based. Summed up:
as §1

Data set [5] has the same target. As to the kind of experiment: Positive allosteric modulator activity at rat alpha1beta3 GABA-A receptor expressed in Xenopus laevis oocytes assessed as increase in GABA-induced chloride current at 30 uM co-applied with GABA at concentration of EC3-5 at -60 mV holding potential by two-microelectrode voltage clamp method relative to control. The class given is cell-based. The procedure, abridged: as §1

Data set [6] can be described thus: Solubility of the compound in MeOH. Type of data set: physicochemical.

The source made the active and inactive calls. The calls are words filed in the database; no cut-off is given here.

For the compound `COc1ccc(-n2nc3c4cc(OC)ccc4[nH]cc-3c2=O)cc1`, in data set [1], the Efficacy was 1120%.

For the compound `Cc1ccc(/N=N/c2c(C(=O)O)[nH]c3ccc(Cl)cc23)cc1`, the solubility entry in data set [2], in data set [3] and in data set [6] was “Soluble” each time. In addition, the outcome in data set [4] was Active. The figures for the Efficacy in data set [5] and in data set [1] were 1800% and 707%, respectively.

Take `COc1ccc2[nH]c(C(=O)O)c(/N=N/c3ccc(C)cc3)c2c1`: the solubility result in data set [2], in data set [3] and in data set [6] was “Soluble” throughout. Further, the result in data set [4] was Active. In addition, the Efficacy in data set [5] came to 400%; in data set [1] it was 167%.

As for `Cc1ccc(-n2nc3c4cc(Cl)ccc4[nH]cc-3c2=O)cc1`, in data set [1], the Efficacy stood at 372%.

For the compound `COc1ccc(/N=N/c2c(C(=O)O)[nH]c3ccccc23)cc1`, the solubility entry in data set [2], in data set [3] and in data set [6] was “Soluble” throughout. For the same compound, the Efficacy in data set [5] turned out to be 200%.

With `COc1ccc(/N=N/c2c(C(=O)O)[nH]c3ccc(OC)cc23)cc1`, the solubility entry in data set [2], in data set [3] and in data set [6] was “Soluble” each time. Moreover, the values for the Efficacy in data set [5] and in data set [1] were 300% and 196%, respectively.

On to `CCOC(=O)c1[nH]c2ccc(Cl)cc2c1/N=N/c1ccc(OC)cc1`, for which the result in data set [5] was inactive.

As for `O=C(O)c1[nH]c2ccc(Cl)cc2c1/N=N/c1ccc(Br)cc1`, the solubility entry in data set [2], in data set [3] and in data set [6] was “Soluble” each time. Further, the outcome in data set [4] was Active. Further, in data set [5], the Efficacy stood at 3000%.

`COc1ccc2[nH]cc3c(=O)n(-c4ccc(C)cc4)nc-3c2c1`: in data set [1], the Efficacy was determined as 719%.

Regarding `COc1ccc(-n2nc3c4cc(Cl)ccc4[nH]cc-3c2=O)cc1`, the Efficacy in data set [1] was determined as 1060%.

As for `COc1ccc2[nH]c(C(=O)O)c(/N=N/c3ccc(Br)cc3)c2c1`, the solubility result in data set [2], in data set [3] and in data set [6] was “Soluble” in each case. The outcome in data set [4] was Active. Further, in data set [5], the Efficacy turned out to be 830%.

`COc1ccc(/N=N/c2c(C(=O)O)[nH]c3ccc(Cl)cc23)cc1`: the solubility result in data set [2], in data set [3] and in data set [6] was “Soluble” each time. Besides, the result in data set [4] was Active. Also, the Efficacy in data set [5] was determined as 2000%; in data set [1], 919%.

For the compound `CCOC(=O)c1[nH]c2ccccc2c1/N=N/c1ccc(OC)cc1`, the result in data set [5] was inactive.

These data come from ChEMBL document CHEMBL4364311, “Variations on a scaffold - Novel GABAA receptor modulators” (Eur J Med Chem, 2019).
